According to ChEMBL document CHEMBL1157420, “2-phenyl-4-piperazinylbenzimidazoles: orally active inhibitors of the gonadotropin releasing hormone (GnRH) receptor” (Bioorg Med Chem, 2008):
Activity calls are given as the source filed them. The calls are words filed in the database; no cut-off is given here.

Key:
[1] = target: T1, Gonadotropin-releasing hormone receptor (Homo sapiens, UniProt P30968); experiment: Displacement of [125I]-(D-Trp6)LHRH from human recombinant GnRH receptor
T1 sequence (P30968 whole entry): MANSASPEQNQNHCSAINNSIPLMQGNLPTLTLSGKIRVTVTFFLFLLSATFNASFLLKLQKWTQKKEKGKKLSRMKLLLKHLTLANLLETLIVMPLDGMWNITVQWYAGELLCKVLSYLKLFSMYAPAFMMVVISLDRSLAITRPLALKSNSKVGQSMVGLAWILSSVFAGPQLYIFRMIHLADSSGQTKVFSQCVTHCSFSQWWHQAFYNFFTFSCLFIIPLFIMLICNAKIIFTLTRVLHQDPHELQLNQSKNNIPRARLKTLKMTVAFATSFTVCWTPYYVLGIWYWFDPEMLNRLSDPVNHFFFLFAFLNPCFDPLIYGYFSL
In short: (§1)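 Membranes from recombinant cells expressing human or rat GnRH receptor, made in 25 mM Tris-Cl pH 7.4 with 0.1% sodium azide and 0.1% BSA. 50 μg protein incubated with about 50,000 cpm 125I-(D-Trp6)-LHRH for 2 h at 4 °C, with increasing unlabeled competitor. Filtered on BSA-presoaked glass-fiber filters, washed twice, counted by gamma counter. Percent inhibition and IC50 derived.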

[2] = target: T2, Gonadotropin-releasing hormone receptor (Rattus norvegicus, UniProt P30969); experiment: Displacement of [125I]-(D-Trp6)LHRH from rat recombinant GnRH receptor; in short: as §1
T2 sequence (P30969 whole entry): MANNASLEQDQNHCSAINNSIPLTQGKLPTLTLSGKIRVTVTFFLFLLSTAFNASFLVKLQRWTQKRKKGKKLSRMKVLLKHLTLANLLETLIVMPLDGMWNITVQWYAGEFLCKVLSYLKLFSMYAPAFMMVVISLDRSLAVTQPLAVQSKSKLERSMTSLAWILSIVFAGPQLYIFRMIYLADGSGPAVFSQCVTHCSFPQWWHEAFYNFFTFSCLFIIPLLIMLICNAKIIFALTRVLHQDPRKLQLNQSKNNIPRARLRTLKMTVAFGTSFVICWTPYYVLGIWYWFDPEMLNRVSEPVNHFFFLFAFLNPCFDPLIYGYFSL

[3] = target: T1, Gonadotropin-releasing hormone receptor; experiment: Antagonist activity at human recombinant GnRH receptor assessed as reduction in (D-Trp6)LHRH-induced myo-(1,2)-[3H]inositol production; assay type: functional
In short: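 Recombinant cells expressing human GnRH receptor, pre-labeled with myo-(1,2)-3H-inositol, incubated 1 h in medium with lithium chloride and D-Trp6-LHRH, with or without antagonist. Cells then lysed and labeled inositol phosphates separated from inositol by […] and counted. Run in triplicate, repeated in three independent experiments; IC50 derived.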

[4] = target: T2, Gonadotropin-releasing hormone receptor; experiment: Antagonist activity at […] GnRH receptor in CO2 asphyxiated rat primary pituitary cells assessed as reduction in (D-Trp6)LHRH-induced LH release; assay type: functional, cell-based, Pituitary gland cell
In short: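 Anterior pituitaries from adult rats were minced, dissociated and plated at 30,000 cells/well in DMEM with 25 mM Hepes and 10% FBS, then cultured 72 h at 37 °C, 5% CO2. After washing, cells were treated 3 h in 0.1% BSA medium with an antagonist dose response plus an ED50 concentration of D-Trp6-LHRH. LH in medium measured by RIA; cell toxicity checked by CellTiter-Glo.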

[5] = Half life in rat plasma at 1.0 mg/kg, iv; assay type: ADME, organism-based; parameters: dose 1 mg/kg, route intravenous
[6] = AUC (0 to infinity) in rat at 1.0 mg/kg, iv; assay type: ADME, organism-based; parameters: time infinity, dose 1 mg/kg, route intravenous; settings: plasma
[7] = Plasma clearance in rat at 1.0 mg/kg, iv; assay type: ADME, organism-based; parameters: dose 1 mg/kg, route intravenous
[8] = Volume of distribution at steady state in rat at 1.0 mg/kg, iv; assay type: ADME, organism-based; parameters: dose 1 mg/kg, route intravenous; settings: in vivo, read-out: Vdss
[9] = Half life in rat plasma at 20 mg/kg, po; assay type: ADME, organism-based; parameters: dose 20 mg/kg, route oral
[10] = Tmax in rat at 20 mg/kg, po; assay type: ADME, organism-based; parameters: dose 20 mg/kg, route oral; settings: in vivo
[11] = Cmax in rat at 20 mg/kg, po; assay type: ADME, organism-based; parameters: dose 20 mg/kg, route oral; settings: in vivo
[12] = AUC (0 to infinity) in rat at 20 mg/kg, po; assay type: ADME, organism-based; parameters: time infinity, dose 20 mg/kg, route oral; settings: plasma
[13] = Bioavailability in rat at 20 mg/kg, po; assay type: ADME, organism-based; settings: in vivo
Rattus norvegicus = experiment: Activity in orchidectomized castrated Sprague-Dawley rat assessed as reduction in LH level at 30 mg/kg, po after 24 hrs; assay type: functional, organism-based; parameters: dose 30 mg/kg; settings: in the assay text read “after 1 to 6 hrs” for “after 24 hrs”
In short: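 Male Sprague–Dawley rats ten days post-castration, jugular-catheterized; basal blood drawn, then vehicle (2% Tween 80/0.04 N HCl) or antagonist given orally. Blood sampled at regular intervals, plasma LH measured by ELISA. Figure legend gives PEG 400 as vehicle, nine animals per group, t = 0 levels set to 100.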

[14] = target: 5-hydroxytryptamine receptor 2A (Homo sapiens, UniProt P28223); experiment: Binding affinity to 5HT2A receptor
Chain of 5-hydroxytryptamine receptor 2A (P28223 whole entry): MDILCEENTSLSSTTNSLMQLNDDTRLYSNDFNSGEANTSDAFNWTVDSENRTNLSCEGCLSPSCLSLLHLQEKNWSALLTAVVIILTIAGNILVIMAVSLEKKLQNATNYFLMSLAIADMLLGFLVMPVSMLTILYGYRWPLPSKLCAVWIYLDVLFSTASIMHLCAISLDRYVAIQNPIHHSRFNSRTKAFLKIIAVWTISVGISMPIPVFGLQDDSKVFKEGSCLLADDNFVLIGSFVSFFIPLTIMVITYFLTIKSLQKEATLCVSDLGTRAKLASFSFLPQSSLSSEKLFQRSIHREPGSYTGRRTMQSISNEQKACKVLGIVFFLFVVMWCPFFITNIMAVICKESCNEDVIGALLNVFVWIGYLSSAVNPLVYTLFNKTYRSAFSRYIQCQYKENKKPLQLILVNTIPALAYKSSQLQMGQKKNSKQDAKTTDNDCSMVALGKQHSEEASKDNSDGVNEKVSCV

IC50 [1]: 0.011 µM | IC50 [2]: 0.032 µM | IC50 [3]: 0.004 µM | IC50 [4]: 0.059 µM | half-life [5]: 1.1 h | AUC(0-inf) [6]: 0.19 µg·h/mL | clearance [7]: 5.7 L/h/kg | Vd [8]: 4.8 L/kg | half-life [9]: 3.1 h | Tmax [10]: 0.67 h | Cmax [11]: 0.48 µg/mL | AUC(0-inf) [12]: 2.72 µg·h/mL | bioavailability [13]: 74% | Ki [14]: 0.23 µM
Structure (SMILES): CCn1cc(CN2CCN(c3cccc4[nH]c(-c5ccc(C(C)(C)C)cc5)nc34)CC2)c(=O)[nH]c1=O
Activity (Rattus norvegicus): Active
